Measurements taken from ChEMBL document CHEMBL3877271, “Antagonizing STAT3 activation with benzo[b]thiophene 1, 1-dioxide based small molecules” (Eur J Med Chem, 2017).
The source made the active and inactive calls. The rule behind the calls is not given here.

Assays:
[1] = Antiproliferative activity against human MDA-MB-231 cells after 72 hrs by MTT assay; assay type: functional, cell-based; conditions: MDA-MB-231, 72 h
Procedure, shortened: (§1)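 Cells in RPMI-1640 with 10% FBS, penicillin/streptomycin, 37 °C, 5% CO₂; seeded 3000-5000 cells/well, left overnight (16 h), then medium replaced with fresh medium holding serial dilutions in triplicate for 72 h. MTT read-out; viability = absorbance of treated/solvent control × 100%. Stattic served as reference.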

[2] = system: MDA-MB-231; test: Induction of apoptosis in human MDA-MB-231 cells assessed as live cells at 5 uM after 24 hrs by Annexin-V FITC/propidium iodide staining based flow cytometry (reference value: 90.3%); assay type: functional
[3] = system: MDA-MB-231; test: Induction of apoptosis in human MDA-MB-231 cells assessed as increase in cleaved PARP expression at 1 to 5 uM after 24 hrs by Western blot method; assay type: functional, cell-based
Procedure, shortened: (§2)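 MDA-MB-231 cells treated 24 h, trypsinised and lysed in RIPA buffer (50 mM Tris-HCl pH 7.4, 150 mM NaCl, 0.25% deoxycholate, 1% NP-40, 1 mM EDTA, protease inhibitors). Equal total protein from whole-cell lysates immunoblotted; Stattic 5 µM used as comparator.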

[4] = system: MDA-MB-231; test: Induction of apoptosis in human MDA-MB-231 cells assessed as live cells at 7 uM after 24 hrs by Annexin-V FITC/propidium iodide staining based flow cytometry (reference value: 90.3%); assay type: functional
[5] = system: MDA-MB-231; test: Induction of apoptosis in human MDA-MB-231 cells assessed as early apoptotic cells at 1 uM after 24 hrs by Annexin-V FITC/propidium iodide staining based flow cytometry (reference value: 3.8%); assay type: functional
[6] = Effect on total STAT3 protein level in human MDA-MB-231 cells at 1 to 5 uM after 24 hrs by Western blot method; assay type: cell-based; conditions: mda-mb-231, 24 h; procedure, shortened: as §2
[7] = Antiproliferative activity against human HCT116 cells after 72 hrs by MTT assay; assay type: functional, cell-based; conditions: HCT-116, 72 h; procedure, shortened: as §1
[8] = system: Mus musculus; test: Toxicity in ICR mouse implanted with mouse 4T1 cells assessed as body weight loss at 10 mg/kg, ip daily for 11 days measured daily during compound dosing; assay type: organism-based; conditions: in vivo, 264 h
Procedure, shortened: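 4T1-bearing male ICR mice (5 weeks, 6/group), dosed i.p. with PBS/DMSO (8:2) vehicle control. Body weight recorded daily. BI% = (1 − mean treated/mean control body weight) × 100.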

[9] = system: MDA-MB-231; test: Induction of apoptosis in human MDA-MB-231 cells assessed as necrotic cells at 3 uM after 24 hrs by Annexin-V FITC/propidium iodide staining based flow cytometry (reference value: 4.1%); assay type: functional
[10] = Antiproliferative activity against human A549 cells after 72 hrs by MTT assay; assay type: functional, cell-based; conditions: A549, 72 h; procedure, shortened: as §1
[11] = system: MDA-MB-231; test: Induction of apoptosis in human MDA-MB-231 cells assessed as late apoptotic cells at 3 uM after 24 hrs by Annexin-V FITC/propidium iodide staining based flow cytometry (reference value: 1.8%); assay type: functional
[12] = target: Signal transducer and activator of transcription 3 (Homo sapiens) (UniProt P40763); test: Inhibition of STAT3 in human MDA-MB-231 cells assessed as downregulation of Bcl2 expression at 1 to 5 uM after 24 hrs by Western blot method; assay type: cell-based; procedure, shortened: as §2
Sequence of Signal transducer and activator of transcription 3 (Homo sapiens) (P40763 whole entry): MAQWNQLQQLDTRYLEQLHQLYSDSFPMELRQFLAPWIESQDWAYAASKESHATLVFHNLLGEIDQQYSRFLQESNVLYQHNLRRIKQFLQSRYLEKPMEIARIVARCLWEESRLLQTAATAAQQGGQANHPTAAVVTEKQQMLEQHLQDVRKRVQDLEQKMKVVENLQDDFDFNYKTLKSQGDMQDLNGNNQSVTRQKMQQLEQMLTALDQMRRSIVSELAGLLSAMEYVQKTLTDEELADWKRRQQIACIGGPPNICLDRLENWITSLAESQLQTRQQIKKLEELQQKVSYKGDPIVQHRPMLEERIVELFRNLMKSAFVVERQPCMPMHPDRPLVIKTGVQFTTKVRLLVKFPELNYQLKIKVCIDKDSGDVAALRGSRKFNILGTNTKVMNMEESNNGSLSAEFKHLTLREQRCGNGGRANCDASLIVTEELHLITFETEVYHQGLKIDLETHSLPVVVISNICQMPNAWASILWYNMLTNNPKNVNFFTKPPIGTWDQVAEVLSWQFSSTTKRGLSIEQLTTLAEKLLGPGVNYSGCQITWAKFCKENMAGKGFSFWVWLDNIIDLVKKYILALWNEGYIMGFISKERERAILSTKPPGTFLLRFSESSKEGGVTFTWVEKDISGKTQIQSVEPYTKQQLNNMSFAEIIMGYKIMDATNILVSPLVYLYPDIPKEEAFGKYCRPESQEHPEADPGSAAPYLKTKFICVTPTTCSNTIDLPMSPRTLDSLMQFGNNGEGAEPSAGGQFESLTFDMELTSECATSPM

[13] = target: Signal transducer and activator of transcription 3 (Homo sapiens) (UniProt P40763); test: Inhibition of STAT3 phosphorylation at Tyr-705 residue in human MDA-MB-231 cells after 24 hrs by Western blot method; assay type: cell-based
[14] = system: MDA-MB-231; test: Induction of apoptosis in human MDA-MB-231 cells after 24 hrs by Annexin-V FITC/propidium iodide staining based flow cytometry; assay type: functional, cell-based
[15] = system: MDA-MB-231; test: Induction of apoptosis in human MDA-MB-231 cells assessed as early apoptotic cells at 7 uM after 24 hrs by Annexin-V FITC/propidium iodide staining based flow cytometry (reference value: 3.8%); assay type: functional
[16] = system: MDA-MB-231; test: Induction of apoptosis in human MDA-MB-231 cells assessed as increase in cleaved caspase-3 expression at 1 to 5 uM after 24 hrs by Western blot method; assay type: functional, cell-based; procedure, shortened: as §2
[17] = target: Signal transducer and activator of transcription 3 (Homo sapiens) (UniProt P40763); test: Inhibition of IL-6-stimulated STAT3 phosphorylation in human MDA-MB-231 cells preincubated for 12 hrs followed by IL-6 addition measured after 30 mins by Western blot method; assay type: cell-based
Procedure, shortened: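 Cells adhered overnight in 6-well plates, then serum-starved. Left untreated or given 1-5 µM for 12 h, then stimulated with IL-6 (25 ng/mL). Harvested 30 min later for western blot of p-STAT3.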

[18] = system: MDA-MB-231; test: Induction of apoptosis in human MDA-MB-231 cells assessed as necrotic cells at 5 uM after 24 hrs by Annexin-V FITC/propidium iodide staining based flow cytometry (reference value: 4.1%); assay type: functional
[19] = system: Mus musculus; test: In vivo inhibition of STAT3 phosphorylation in ICR mouse tumor implanted with mouse 4T1 cells at 10 mg/kg, ip daily for 11 days measured on day 12 by Western blot method; assay type: functional, organism-based
Procedure, shortened: (§3)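 Male ICR mice, 5 weeks old, inoculated with 2 × 10⁶ 4T1 cells at the right armpit. At 24 h, randomised into groups of 6 and dosed i.p.; vehicle PBS/DMSO (8:2) daily for 11 days. Killed day 12; tumours weighed; TI% = (1 − mean treated/mean control weight) × 100. Tumour p-STAT3 and STAT3 assessed by western blot.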

[20] = system: MDA-MB-231; test: Induction of apoptosis in human MDA-MB-231 cells assessed as late apoptotic cells at 5 uM after 24 hrs by Annexin-V FITC/propidium iodide staining based flow cytometry (reference value: 1.8%); assay type: functional
[21] = system: MDA-MB-231; test: Induction of ROS generation in human MDA-MB-231 cells at 5 uM after 24 hrs by DCFH-DA staining based flow cytometry relative to control; assay type: functional
Procedure, shortened: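 3 × 10⁵ cells/well in 6-well plates treated 24 h (0, 1, 3, 5 µM). Medium replaced with serum-free medium holding DCFH-DA at 10 µM final, 20 min at 37 °C. Cells washed twice, trypsinised, resuspended in warm PBS and read by flow cytometry.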

[22] = Antiproliferative activity against human MCF7 cells after 72 hrs by MTT assay; assay type: functional, cell-based; conditions: MCF7, 72 h; procedure, shortened: as §1
[23] = system: MDA-MB-231; test: Induction of apoptosis in human MDA-MB-231 cells assessed as necrotic cells at 1 uM after 24 hrs by Annexin-V FITC/propidium iodide staining based flow cytometry (reference value: 4.1%); assay type: functional
[24] = system: MDA-MB-231; test: Induction of apoptosis in human MDA-MB-231 cells assessed as necrotic cells at 7 uM after 24 hrs by Annexin-V FITC/propidium iodide staining based flow cytometry (reference value: 4.1%); assay type: functional
[25] = system: MCF7; test: Potency index, ratio of stattic IC50 to compound IC50 for human MCF7 cells; assay type: functional
[26] = Antitumor activity against mouse 4T1 cells implanted in ICR mouse assessed as tumor growth inhibition at 10 mg/kg, ip daily for 11 consecutive days measured on day 12 relative to control; assay type: functional; conditions: 4T1, ip, 288 h, read-out: TGI; procedure, shortened: as §3
[27] = system: MDA-MB-231; test: Inhibition of colony formation in human MDA-MB-231 cells up to 6 uM incubated for 24 hrs measured after 14 days by crystal violet staining based assay; assay type: functional, cell-based
Procedure, shortened: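 Cells plated at 800-1000 per well in 6-well plates. Treated next day with vehicle or 0.5-6 µM for 24 h, then grown 10-14 d until colonies appeared. Stained with crystal violet for 4 h; colonies scored manually.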

Q: Which IC50 [1] does the source give for `O=S1(=O)C=Cc2cccc(Nc3cccc(C(F)(F)F)c3)c21` here?
A: 0.68 µM

Q: And the Activity [2]?
A: 75.3%

Q: And the Activity [3]?
A: Active

Q: What about the Activity [4] of the same molecule?
A: 72.2%

Q: What about the Activity [5] of the same molecule?
A: 6.3%

Q: What about the Activity [6] of the same molecule?
A: Non-Toxic

Q: And the IC50 [7]?
A: 0.33 µM

Q: And the Activity [8]?
A: Non-Toxic

Q: What about the Activity [9] of the same molecule?
A: 5.8%

Q: And the IC50 [10]?
A: 0.36 µM

Q: What about the Activity [11] of the same molecule?
A: 4.1%

Q: And the inhibition [12]?
A: Active

Q: And the inhibition [13]?
A: Dose-dependent effect

Q: And the Activity [14]?
A: Dose-dependent effect

Q: What about the Activity [15] of the same molecule?
A: 12.2%

Q: And the Activity [16]?
A: Active

Q: And the inhibition [17]?
A: Dose-dependent effect

Q: And the Activity [18]?
A: 7.2%

Q: And the inhibition [19]?
A: Active

Q: What about the Activity [20] of the same molecule?
A: 7.2%

Q: And the “fold change (FC)” value [21]?
A: 1.94

Q: What about the IC50 [22] of the same molecule?
A: 0.75 µM

Q: What about the Activity [23] of the same molecule?
A: 6.2%

Q: What about the Activity [24] of the same molecule?
A: 6.9%

Q: And the “Ratio IC50” value [25]?
A: 1.5 - 12

Q: And the inhibition in vivo at 10 mg/kg [26]?
A: 61%

Q: And the inhibition [27]?
A: Active
